Laboratory results published in ChEMBL document CHEMBL5338714, “Design, synthesis and biological evaluation of biphenyl-benzamides as potent FtsZ inhibitors” (Eur J Med Chem, 2022).
Converted amounts (≈) assume the structure as drawn. The source made the active and inactive calls. The rule behind the calls is not given here.

Assays:
[1] = target: T1, Cell division protein FtsZ (Staphylococcus aureus) (UniProt P0A031); test: Inhibition of recombinant Staphylococcus aureus FtsZ assessed as FtsZ polymerization at 10 ug/ml in presence of GTP by absorbance based turbidity assay; settings: dose 10.0 µg/ml
T1 sequence (whole entry): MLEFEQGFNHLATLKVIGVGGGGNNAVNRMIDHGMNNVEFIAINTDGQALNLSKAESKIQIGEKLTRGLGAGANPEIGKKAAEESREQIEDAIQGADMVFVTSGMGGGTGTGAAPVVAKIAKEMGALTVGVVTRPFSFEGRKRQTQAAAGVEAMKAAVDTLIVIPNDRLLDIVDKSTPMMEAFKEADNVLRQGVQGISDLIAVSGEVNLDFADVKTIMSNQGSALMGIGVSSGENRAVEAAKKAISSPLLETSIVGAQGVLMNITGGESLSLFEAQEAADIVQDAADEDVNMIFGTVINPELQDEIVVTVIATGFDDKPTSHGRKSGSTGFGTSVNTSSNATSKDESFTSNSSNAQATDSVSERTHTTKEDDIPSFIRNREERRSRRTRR
Summary of the method: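 Recombinant S. aureus FtsZ (12 µM) with 1 mM GTP and compound in 50 mM Hepes, 50 mM KCl, 5 mM MgCl2. Polymerization followed continuously at 25 °C as light scattering (A340).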

[2] = Metabolic stability in human liver microsomes assessed as compound remaining preincubated for 5 mins followed by NADPH addition measured immediately by LC/MS analysis; type: ADME, Microsome; settings: read-out: Stability
Summary of the method: (§1)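 Liver microsomes (final protein 0.75 mg/mL) with compound in 100 mM phosphate buffer pH 7.4, preincubated 5 min at 37 °C. Reaction started with NADPH regeneration system, stopped at 5, 15, 30 and 45 min with acetonitrile containing internal standard. Percent remaining measured by LC/MS, with ketanserin as reference; variation given as RSD of area ratio.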

[3] = Metabolic stability in rat liver microsomes assessed as intrinsic clearance preincubated for 5 mins followed by NADPH addition measured upto 45 mins by LC/MS analysis; type: ADME, Microsome; settings: time < 50 min, read-out: CLH
Summary of the method: (§2)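 Liver microsomes at 0.75 mg/mL final protein, with test article and NADPH regeneration system (6 mM) in 100 mM phosphate buffer, pH 7.4. Preincubated 5 min at 37 °C, then started with NADPH. Quenched with acetonitrile containing internal standard at 5, 15, 30 and 45 min, centrifuged, and percent remaining measured by LC/MS. Ketanserin served as reference.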

Bacillus subtilis = test: Antibacterial activity against Bacillus subtilis ATCC9372 assessed as bacterial growth inhibition incubated for 18 hrs by CLSI based broth microdilution method; type: functional
Summary of the method: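 CLSI broth microdilution. Log-phase bacteria in Mueller Hinton broth added to 2-fold serial dilutions spanning 128 to 0.25 or 2 to 0.004 µg/mL. Incubated aerobically for 18 h at 37 °C, then OD600 read. MIC is the lowest concentration giving ≥90% growth inhibition; three independent assays.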

[4] = Half life in ICR mouse at 1 mg/kg, iv measured for 0.08 to 24 hrs by LC-MS/MS analysis; type: ADME, organism-based; settings: in vivo, time 0.08-24 hrs
Summary of the method: (§3)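 Male ICR mice, single intravenous dose formulated in 5% DMSO, 4% ethanol, 5% Cremophor EL, 86% water. Blood sampled at 5, 15, 30 min, 1, 2, 4, 8 and 24 h; plasma stored at -20 °C. Compound quantified by LC-MS/MS, with parameters from non-compartmental analysis.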

[5] = Bioavailability in ICR mouse at 5 mg/kg, po measured for 0.25 to 24 hrs by LC-MS/MS analysis; type: ADME, organism-based; settings: in vivo, time 0.25-24 hrs
Summary of the method: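 Male ICR mice dosed orally with a solution of 5% DMSO, 4% ethanol, 5% Cremophor EL and 86% water. Blood collected at 15, 30 min, 1, 2, 4, 6, 8 and 24 h; plasma stored at -20 °C. Plasma levels measured by LC-MS/MS; parameters by non-compartmental analysis, with bioavailability relative to the 1 mg/kg iv dose.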

[6] = Metabolic stability in rat liver microsomes assessed as compound remaining preincubated for 5 mins followed by NADPH addition measured immediately by LC/MS analysis; type: ADME, Microsome; settings: read-out: Stability
[7] = target: T1, Cell division protein FtsZ (Staphylococcus aureus); test: Inhibition of recombinant Staphylococcus aureus FtsZ assessed as FtsZ polymerization at 10 ug/ml preincubated for 10 mins followed by GTP addition measured after 20 mins by TEM analysis; settings: dose 10.0 µg/ml, time 30.0 min
Summary of the method: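 Recombinant S. aureus FtsZ (12 µM) preincubated 10 min at room temperature with compound in DMSO, in 50 mM Hepes-KOH pH 6.8. KCl 50 mM, MgCl2 5 mM and GTP 1 mM then added, 20 min at 37 °C. Samples placed on glow-discharged carbon grids, stained with 1% phosphotungstic acid, imaged by TEM.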

[8] = Metabolic stability in human liver microsomes assessed as intrinsic clearance preincubated for 5 mins followed by NADPH addition measured upto 45 mins by LC/MS analysis; type: ADME, Microsome; settings: time < 50 min, read-out: CLH; summary of the method: as §2
Staphylococcus aureus [9] = test: Bactericidal activity against Staphylococcus aureus ATCC25923 incubated for 24 hrs by broth microdilution method; type: functional
Summary of the method: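 MBC from the broth microdilution plates (MHB, 2-fold dilutions). After 24 h, 5 µL aliquots from clear wells were plated on LB agar and incubated aerobically 24 h at 37 °C, then colonies counted. MBC = lowest concentration with no colonies.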

Staphylococcus aureus [10] = test: Antibacterial activity against methicillin-resistant Staphylococcus aureus shhsE1 assessed as bacterial growth inhibition incubated for 18 hrs by CLSI based broth microdilution method; type: functional
Summary of the method: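 Broth microdilution to CLSI guidelines. Log-phase bacteria grown in Mueller Hinton broth, diluted, then exposed to 2-fold serial dilutions of compound (128 to 0.25 µg/mL or 2 to 0.004 µg/mL). Incubated aerobically 18 h at 37 °C. Growth read as OD600. MIC = lowest concentration giving ≥90% growth inhibition. Three independent assays.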

[11] = Metabolic stability in rat liver microsomes assessed as compound remaining preincubated for 5 mins followed by NADPH addition measured after 15 mins by LC/MS analysis; type: ADME, Microsome; settings: time 20 min, read-out: Stability; summary of the method: as §1
[12] = target: T1, Cell division protein FtsZ (Staphylococcus aureus); test: Inhibition of recombinant Staphylococcus aureus FtsZ-mediated GTPase activity preincubated for 10 mins followed by GTP addition measured after 30 mins by absorbance based assay; settings: dose <= 35.0 µg/ml, time 40.0 min
Summary of the method: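 S. aureus FtsZ (6 µM) preincubated 10 min at room temperature with a range of compound concentrations in 50 mM Hepes-KOH. KCl 300 mM, MgCl2 5 mM and GTP 1 mM then added, 30 min at 37 °C. Reaction quenched with Cytophos reagent for 10 min; released phosphate read at 620 nm.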

[13] = Metabolic stability in human liver microsomes assessed as half life preincubated for 5 mins followed by NADPH addition measured upto 45 mins by LC/MS analysis; type: ADME, Microsome; settings: time < 50 min; summary of the method: as §2
[14] = Cmax in ICR mouse at 1 mg/kg, iv measured for 0.08 to 24 hrs by LC-MS/MS analysis; type: ADME, organism-based; design: time upper 24 hrs, dose 1 mg/kg, time lower 0.08 hrs, route iv; settings: in vivo; summary of the method: as §3
[15] = Selectivity index, ratio of CC50 for African green monkey Vero cells to MIC for Bacillus subtilis ATCC9372; type: toxicity, cell-based; settings: read-out: Selectivity Index
Summary of the method: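 CC50 in Vero cells (72 h Alamar blue) divided by broth microdilution MIC against B. subtilis ATCC9372.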

## Cc1cc(Cl)ccc1-c1cccc(COc2ccc(F)c(C(N)=O)c2F)c1
[1]
  inhibition: Active
[2]
  remaining at 0 min: 100%
[3]
  CLint scaled: 183 mL/min/kg
Bacillus subtilis
  MIC: 0.016 µg/mL (≈ 0.0413 µM)
[4]
  t1/2: 0.28 h
[5]
  bioavailability: 61.2%
[6]
  remaining at 0 min: 100%
[7]
  inhibition: Active
[8]
  CLint scaled: 15.5 mL/min/kg
Staphylococcus aureus [9]
  MBC: 0.25 µg/mL (≈ 0.645 µM)
Staphylococcus aureus [10]
  MIC: 0.125 µg/mL (≈ 0.322 µM)
[11]
  remaining at 0.25 h: 39%
[12]
  inhibition: Active
[13]
  half-life: 1.87 h
[14]
  Cmax: 480 ng/mL
[15]
  selectivity ratio: > 645
